# Assay results from different studies.
# Cell line: HCT-116
# Observed: cell growth or viability
SMILES,test,conditions,endpoint,result
COc1cc(/C=N/n2c(C)nc3ccc(C)cc3c2=O)ccc1OCc1ccccc1,LDH,"200 µg/mL, 24 h",viability,74.5%
COc1ccc(C(=O)/C=C/c2cccc(Cl)c2)cc1S(N)(=O)=O,SRB,48 h,GI50,1200 nM
CCN(CC)CCCOc1cc2cc3c(cc2c2nc(OC)c4cc(OC)c(OC)cc4c12)OCO3,MTT,72 h,GI50,13000 nM
COc1ccc(NC(=O)c2c(Nc3ccccc3)sc(C(=O)NN=Cc3ccc(OC)c(O)c3)c2NC(C)=O)cc1,SRB,"10 nM, 48 h",viability,83.7%
COc1cc(CNC(=O)CCCC/C=C/C(C)C)ccc1O,SRB,10 µM,inhibition,0%
COc1ccc(C(=O)/C=C/c2cccc(Cl)c2Cl)cc1S(N)(=O)=O,SRB,48 h,GI50,1300 nM
Cc1nc2ccc(Br)cc2c(=O)n1/N=C/c1ccc(C(=O)O)cc1,LDH,"200 µg/mL, 24 h",viability,53.5%
COc1ccc(NC(=O)c2c(Nc3ccccc3)sc(C#N)c2NC(=O)CNc2ccc([N+](=O)[O-])cc2)cc1,SRB,"0.1 µM, 48 h",viability,83.9%
COc1cccc(Oc2ccccc2NC(=O)CNC(=O)c2cccc3ccccc23)c1,SRB,48 h,GI50,95.5 nM
COc1ccc(C(=O)/C=C/c2ccc3c(c2)OCCO3)cc1S(N)(=O)=O,SRB,10 µM,inhibition,57%
COc1cc2c(OC)nc3c4cc5c(cc4cc(O)c3c2cc1OC)OCO5,MTT,72 h,GI50,5700 nM
COc1ccc(NC(=O)c2c(Nc3ccccc3)sc(C#N)c2NC(=O)CNc2ccc(OC)c(OC)c2)cc1,SRB,"10 µM, 48 h",viability,53.6%
COc1ccc(C(=O)/C=C/c2ccc(Cl)c(Cl)c2)cc1S(N)(=O)=O,SRB,48 h,GI50,1200 nM
COc1ccc(NC(=O)c2c(Nc3ccccc3)sc(C(=O)NN=Cc3ccc(Cl)cc3)c2NC(C)=O)cc1,SRB,"10 µM, 48 h",viability,61.3%
COc1cc2c(OC)nc3c4cc5c(cc4cc(OCCN4CCCC4)c3c2cc1OC)OCO5,MTT,72 h,GI50,64000 nM
COc1ccc(NC(=O)c2c(Nc3ccccc3)sc(C#N)c2NC(=O)CNc2ccc(Cl)cc2)cc1,SRB,"10 µM, 48 h",viability,48.6%
COc1ccc(C(=O)/C=C/c2ccc3ccccc3c2)cc1S(N)(=O)=O,SRB,10 µM,inhibition,198%
CNC(=O)c1cc(Oc2ccc(NC(=O)Nc3ccc(Cl)c(C(F)(F)F)c3)cc2)ccn1,SRB,"1 µM, 48 h",viability,46.6%
COc1ccc(C(=O)/C=C/c2cccc(Br)c2)cc1S(N)(=O)=O,SRB,10 µM,inhibition,199%
